Laboratory results published in ChEMBL document CHEMBL4052730, “Synthesis and evaluation of (E)-2-(5-phenylpent-2-en-4-ynamido)cyclohex-1-ene-1-carboxylate derivatives as HCA2 receptor agonists” (Bioorg Med Chem, 2017).

Experiments:
[1] = molecular target: T1, Hydroxycarboxylic acid receptor 2 (Homo sapiens, UniProt Q8TDS4); test: Displacement of [5,6-3H]-nicotinic acid from recombinant human HCA2 receptor expressed in Flp-IN HEK cell membranes after 2 hrs by microbeta counting method
How it was run: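 Membranes from human HCA2-expressing Flp-In-293 cells were prepared by acoustic disruption in TE buffer (pH 7.6) and centrifugation at 21,000g. They were used at 25 µg/well in 50 mM Tris-HCl, 1 mM MgCl2, 0.02% CHAPS, pH 7.6, without BSA. Competition with 20 nM [5,6-3H]-nicotinic acid ran 2 h at room temperature, followed by GF/B filtration and scintillation counting. Duplicates, repeated three times.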

[2] = molecular target: T1, Hydroxycarboxylic acid receptor 2; test: Agonist activity at recombinant human HCA2 receptor expressed in Flp-IN HEK cells assessed as reduction in forskolin-stimulated cAMP accumulation measured after 30 mins relative to control; type: functional, cell-based
How it was run: (§1)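 Flp-In-293 cells stably expressing recombinant human HCA2, 12,000 cells/well, treated with compounds plus 3 µM forskolin for 30 min in PBS containing 0.5 mM IBMX, without BSA. Read-out is reduction of forskolin-stimulated cAMP, reported as EC50 and as maximal inhibition (%). Mean ± SD of at least three experiments, each in duplicate.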

[3] = molecular target: T1, Hydroxycarboxylic acid receptor 2; test: Agonist activity at recombinant human HCA2 receptor expressed in Flp-IN HEK cells assessed as reduction in forskolin-stimulated cAMP accumulation measured after 30 mins; type: functional, cell-based; how it was run: as §1

T1 sequence (Q8TDS4 whole entry): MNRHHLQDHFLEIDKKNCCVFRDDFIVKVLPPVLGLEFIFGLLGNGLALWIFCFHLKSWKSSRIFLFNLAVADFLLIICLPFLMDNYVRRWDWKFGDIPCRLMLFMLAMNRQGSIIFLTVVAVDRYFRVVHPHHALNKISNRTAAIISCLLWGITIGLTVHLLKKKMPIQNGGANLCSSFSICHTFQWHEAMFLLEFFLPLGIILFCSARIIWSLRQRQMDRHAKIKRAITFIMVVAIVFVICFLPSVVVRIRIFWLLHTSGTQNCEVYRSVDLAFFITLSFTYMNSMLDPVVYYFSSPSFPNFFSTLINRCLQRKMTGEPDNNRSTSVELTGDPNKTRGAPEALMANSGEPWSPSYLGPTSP

IC50 [1] | Emax [2] | EC50 [3] | Compound
37 nM | 78% | 250 nM | O=C(/C=C/C#Cc1ccccc1O)NC1=C(C(=O)O)CCCC1
2830 nM | 70% | 19600 nM | O=C(/C=C/CCc1ccccc1)NC1=C(C(=O)O)CCCC1
291 nM | 99% | 630 nM | O=C(CCC#Cc1ccc(F)cc1)NC1=C(C(=O)O)CCCC1
56 nM | 95% | 190 nM | O=C(CCC#Cc1ccccc1Cl)NC1=C(C(=O)O)CCCC1
58 nM | 99% | 260 nM | O=C(CCc1ccc(-c2ccc(O)cc2F)cc1)NC1=C(C(=O)O)CCCC1
75 nM | 92% | 130 nM | O=C(CCc1ccc(-c2ccccc2Cl)cc1)NC1=C(C(=O)O)CCCC1
21 nM | 92% | 70 nM | O=C(CCc1ccc(-c2ccc(O)cc2)cc1)NC1=C(C(=O)O)CCCC1
665 nM | 91% | 3370 nM | O=C(CCC#Cc1ccc(O)cn1)NC1=C(C(=O)O)CCCC1
16 nM | 84% | 450 nM | O=C(/C=C/C#Cc1ccccc1F)NC1=C(C(=O)O)CCCC1
138 nM | 89% | 2980 nM | O=C(CCC#Cc1cccc(O)c1)NC1=C(C(=O)O)CCCC1
331 nM | 96% | 110 nM | O=C(/C=C/C#Cc1ccc(O)cc1F)NC1=C(C(=O)O)CCCC1
13 nM | 91% | 160 nM | O=C(CCC#Cc1ccc(O)cc1)NC1=C(C(=O)O)CCCC1
32 nM | 96% | 230 nM | O=C(CCc1ccc(-c2cccc(O)c2)cc1)NC1=C(C(=O)O)CCCC1
67 nM | 90% | 360 nM | O=C(CCC#Cc1ccccc1F)NC1=C(C(=O)O)CCCC1
3620 nM | 74% | 5610 nM | O=C(CCC#Cc1ccc(C(=O)O)cc1)NC1=C(C(=O)O)CCCC1
76 nM | 94% | 90 nM | O=C(CCC#Cc1ccc(O)cc1Cl)NC1=C(C(=O)O)CCCC1
28 nM | 93% | 80 nM | O=C(CCC#Cc1ccc(O)cc1F)NC1=C(C(=O)O)CCCC1
282 nM | 97% | 190 nM | O=C(CCc1ccc(-c2ccccc2F)cc1)NC1=C(C(=O)O)CCCC1
383 nM | 92% | 390 nM | O=C(/C=C/C#Cc1cccc(O)c1)NC1=C(C(=O)O)CCCC1
25 nM | 97% | 130 nM | O=C(/C=C/C#Cc1ccc(O)cc1)NC1=C(C(=O)O)CCCC1
327 nM | 79% | 1010 nM | O=C(/C=C/C#Cc1ccccc1)NC1=C(C(=O)O)CCCC1
40 nM | 90% | 410 nM | O=C(CCc1ccc(-c2ccccc2O)cc1)NC1=C(C(=O)O)CCCC1
88 nM | 88% | 270 nM | O=C(/C=C/C#Cc1ccccc1Cl)NC1=C(C(=O)O)CCCC1
229 nM | 93% | 720 nM | O=C(CCC#Cc1ccccc1O)NC1=C(C(=O)O)CCCC1
